In brackets after ≈: the same amount, converted by molar mass. Activity calls are given as the source filed them. The rule behind the calls is not given here.
Assays:
[1] = molecular target: T1, Oxysterols receptor LXR-alpha (Homo sapiens) (UniProt Q13133); assay: (§1) Partial agonist activity at GST-tagged LXRalpha-LBD (unknown origin) by LanthaScreen TR-FRET liver X receptor coactivator assay
T1 sequence (whole entry): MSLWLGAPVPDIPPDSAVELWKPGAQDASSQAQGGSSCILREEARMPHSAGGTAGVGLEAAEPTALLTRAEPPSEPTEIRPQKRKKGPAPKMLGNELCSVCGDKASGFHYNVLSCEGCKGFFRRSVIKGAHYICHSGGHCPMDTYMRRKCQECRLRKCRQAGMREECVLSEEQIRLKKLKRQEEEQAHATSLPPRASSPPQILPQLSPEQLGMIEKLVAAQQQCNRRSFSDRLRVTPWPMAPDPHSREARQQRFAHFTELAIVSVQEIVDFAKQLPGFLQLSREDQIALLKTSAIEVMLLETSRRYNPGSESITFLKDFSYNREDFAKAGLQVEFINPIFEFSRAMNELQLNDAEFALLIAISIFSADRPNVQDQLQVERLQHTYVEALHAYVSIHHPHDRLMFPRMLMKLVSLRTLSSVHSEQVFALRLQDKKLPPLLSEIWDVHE
In short: (§2)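 Cofactor recruitment assay using the ligand binding domains of LXRβ or LXRα. The read-out was EC50 and Emax, with Emax relative to a full agonist control.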

[2] = molecular target: T2, Oxysterols receptor LXR-alpha (Homo sapiens, UniProt Q13133); assay: as §1; in short: as §2
T2 sequence (Q13133 whole entry): T1 sequence (whole entry)

[3] = molecular target: T1, Oxysterols receptor LXR-alpha (Homo sapiens); assay: (§3) Partial agonist activity at LXRalpha (unknown origin) expressed in human HepG2 cells co-expressing ABCA1 promoter measured after 48 hrs by cell-based transactivation assay
In short: (§4)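 Cell-based transactivation assay using endogenous LXRβ or LXRα. The read-out was EC50 and Emax, with Emax expressed relative to a full agonist control set at 100%.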

[4] = molecular target: T2, Oxysterols receptor LXR-alpha; assay: as §3; in short: as §4
[5] = Apparent permeability of compound in MDCK cells; type: ADME, cell-based, Canis lupus familiaris; details: dog
[6] = Solubility of the compound at pH 2; type: physicochemical; details: buffer
P-gp [7] = assay: Efflux ratio in MDCK cells expressing rat P-gp assessed as ratio of permeability across basolateral to apical side over apical to basolateral side; type: ADME, cell-based, Canis lupus familiaris; details: dog, MDCK-MDR1
P-gp [8] = assay: Efflux ratio in MDCK cells expressing human P-gp assessed as ratio of permeability across basolateral to apical side over apical to basolateral side; type: ADME, cell-based, Canis lupus familiaris; details: dog, MDCK-MDR1
[9] = Ratio of drug uptake in brain to plasma in rat; type: ADME, cell-free; details: brain and plasma, read-out: BPR
[10] = Clearance in rat; type: ADME, organism-based; details: in vivo
[11] = Half life of compound in rat; type: ADME, organism-based; details: in vivo
[12] = Volume of distribution at steady state in rat; type: ADME, organism-based; details: in vivo, read-out: Vdss
[13] = Oral bioavailability in rat; type: ADME, organism-based; details: in vivo
[14] = Protein binding in rat plasma; type: ADME, cell-free; details: read-out: PPB (converted)
[15] = Oral bioavailability in rhesus monkey; type: ADME, organism-based, Macaca mulatta; details: in vivo
Rattus norvegicus = assay: Increase in apoE level in CSF of Wistar Han rat at 100 mg/kg, sc dosed for 4 days by western blotting method; type: functional, organism-based
In short: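 Rats were dosed subcutaneously for 4 days, and apoE and Aβ were then measured in CSF.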

Mus musculus [16] = assay: Activation of LXR in Tg2576 transgenic mouse assessed increase in soluble apoE level in brain at 50 mg/kg, sc dosed for 3 weeks; type: functional, organism-based
In short: (§5)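 12-month-old Tg2576 mice were dosed subcutaneously for three weeks. Brain was assayed for ABCA1 protein, soluble apoE and DEA-soluble Aβ, and plasma and liver were assayed for triglycerides. Groups were compared with vehicle by ANOVA.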

Mus musculus [17] = assay: Toxicity in Tg2576 transgenic mouse assessed as change in plasma triglyceride level at 50 mg/kg, sc dosed for 3 weeks; type: organism-based; details: in vivo, 504 h; in short: as §5
Mus musculus [18] = assay: Toxicity in wild-type mouse assessed as effect on locomotary behavior at 50 mg/kg, sc dosed for 16 days mins by open field test; type: organism-based; details: in vivo, 384 h
In short: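 Wild-type mice were part of a three-week subcutaneous dosing study that also included Tg2576 transgenic mice. Locomotor activity was scored in an open-field arena after 16 days of dosing.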

Mus musculus [19] = assay: Reversal of hyperlocomotary behavior in Tg2576 transgenic mouse at 50 mg/kg, sc administered as single dose 4 hrs before test by open field test; type: functional, organism-based
In short: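 A single subcutaneous dose was given 4 h before the open-field locomotor test.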

[20] = Cmax in rhesus monkey at 20 mg/kg, po administered for 2 weeks; type: ADME, organism-based, Macaca mulatta; set-up: dose 20 mg/kg, route oral; details: in vivo
In short: (§6)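 Cmax was estimated across a 2-week once-daily oral dosing study in rhesus monkeys.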

[21] = Cmax in rhesus monkey at 10 mg/kg, po administered for 2 weeks; type: ADME, organism-based, Macaca mulatta; set-up: dose 10 mg/kg, route oral; details: in vivo; in short: as §6
Rhesus monkey [22] = assay: Increase in amyloid beta40 in CSF of rhesus monkey at 20 mg/kg, po administered for 2 weeks; type: functional, Macaca mulatta
Rhesus monkey [23] = assay: Increase in hepatic fat content in rhesus monkey at 10 and 20 mg/kg, po qd for 2 weeks by magnetic resonance spectroscopic imaging method relative to vehicle control; type: ADME, organism-based, Macaca mulatta; details: in vivo, 336 h
Rhesus monkey [24] = assay: Increase in lipid level in serum of rhesus monkey at 10 to 20 mg/kg, po qd for 2 weeks; type: ADME, organism-based, Macaca mulatta; details: in vivo, 336 h
Rhesus monkey [25] = assay: Increase in lipid level in liver of rhesus monkey at 10 to 20 mg/kg, po qd for 2 weeks; type: ADME, organism-based, Macaca mulatta; details: in vivo, 336 h
Rhesus monkey [26] = assay: Upregulation of CETP in rhesus monkey at 20 mg/kg, po qd for 2 weeks relative to control; type: ADME, organism-based; details: Macaca mulatta, 336 h, read-out: FC
Rhesus monkey [27] = assay: Decrease in ratio of HDL to LDL level in rhesus monkey plasma at 10 to 20 mg/kg, po qd for 2 weeks; type: ADME, organism-based, Macaca mulatta; details: in vivo, 336 h
In short: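 Rhesus monkeys were dosed orally once daily for 2 weeks. LDL and HDL cholesterol were measured in serum at trough after the last dose and compared with baseline serum samples taken before dosing.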

[28] = molecular target: T3, Oxysterols receptor LXR-beta (Homo sapiens) (UniProt P55055); assay: Agonist activity at GST-tagged LXRbeta-LBD (unknown origin) by LanthaScreen TR-FRET liver X receptor coactivator assay relative to T1317; in short: as §2
T3 sequence (whole entry): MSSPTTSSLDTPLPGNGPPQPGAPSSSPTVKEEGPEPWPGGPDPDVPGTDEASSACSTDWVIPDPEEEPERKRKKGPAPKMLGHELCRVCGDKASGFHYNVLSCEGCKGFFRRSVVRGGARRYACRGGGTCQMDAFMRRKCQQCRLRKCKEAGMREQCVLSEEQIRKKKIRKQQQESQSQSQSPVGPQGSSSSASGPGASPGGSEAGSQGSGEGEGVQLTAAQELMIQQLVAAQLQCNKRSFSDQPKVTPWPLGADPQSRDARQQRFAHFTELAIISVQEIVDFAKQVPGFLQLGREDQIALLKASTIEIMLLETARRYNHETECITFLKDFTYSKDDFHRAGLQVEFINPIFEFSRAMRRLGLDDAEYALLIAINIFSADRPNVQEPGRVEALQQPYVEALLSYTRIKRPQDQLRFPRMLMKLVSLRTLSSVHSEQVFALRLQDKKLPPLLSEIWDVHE

[29] = molecular target: T1, Oxysterols receptor LXR-alpha (Homo sapiens); assay: Agonist activity at GST-tagged LXRalpha-LBD (unknown origin) by LanthaScreen TR-FRET liver X receptor coactivator assay T1317; in short: as §2
Rhesus monkey [30] = assay: Increase in amyloid beta42 in CSF of rhesus monkey at 20 mg/kg, po administered for 2 weeks; type: functional, Macaca mulatta

CC(C)[C@@](O)(C(=O)N1CCC(C2CCN(c3ccc(C(=O)N(C)C)c(Cl)c3)CC2)CC1)C(F)(F)F
Emax [1]: 49%
EC50 [2]: 1900 nM
Emax [3]: 31%
EC50 [4]: 830 nM
Papp [5]: 24 ×10⁻⁶ cm/s
solubility [6]: 205 µM (≈ 106 µg/mL)
efflux ratio (P-gp [7]): 0.8
efflux ratio (P-gp [8]): 0.6
Kp [9]: 0.62
clearance [10]: 87 mL/min/kg
half-life [11]: 2.9 h
Vd [12]: 8.8 L/kg
bioavailability [13]: 71%
fraction unbound [14]: 0.018
bioavailability [15]: 77%
Activity (Rattus norvegicus): Active
Activity (Mus musculus [16]): Active
Activity (Mus musculus [17]): Non-toxic
Activity (Mus musculus [18]): Non-toxic
Activity (Mus musculus [19]): inactive
Cmax [20]: 18 µM
Cmax [21]: 1 µM
Activity (Rhesus monkey [22]): 25%
Activity (Rhesus monkey [23]): Non-toxic
Activity (Rhesus monkey [24]): Non-toxic
Activity (Rhesus monkey [25]): Non-toxic
fold induction at 20 mg/kg (Rhesus monkey [26]): 2.8
Activity (Rhesus monkey [27]): Toxic
Emax [28]: 103%
Emax [29]: 49%
Activity (Rhesus monkey [30]): 25%
